# Experimental data reported in ChEMBL document CHEMBL3399918, “In vitro radical scavenging and cytotoxic activities of novel hybrid selenocarbamates” (Bioorg Med Chem, 2015).
# Activity calls are given as the source filed them. The rule behind the calls is not given here.
# How the values were obtained:
# [1] = Glutathione peroxidase-like activity assessed as reduction in H2O2 reduction by tiophenol based UV absorption spectrometry
# Outline: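 Iwaoka–Tomoda thiophenol method. Compound in ethanol at 0.1 mg/mL, mixed in equal volumes with 2 mM PhSH in ethanol and 5 mM H2O2 in ethanol (stock concentrations). Data collected every 5 s. Negative control contained compound, vehicle and PhSH without H2O2. Triplicate; mean ± SD.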
# [2] = Cytotoxicity against human PC3 cells after 72 hrs by MTT assay; assay type: functional; details: PC-3, 72 h
# Outline: (§1)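 CCRF-CEM, HT-29, PC-3 and HTB-54 cells grown in RPMI 1640 with 10% foetal calf serum, 2 mM L-glutamine, penicillin/streptomycin, 10 mM HEPES (pH 7.4). Five concentrations, 0.01–100 μM, 72 h at 37 °C, 5% CO2; MTT read-out. GI50, TGI and LC50 versus untreated controls; at least 3 independent experiments in quadruplicate.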
# [3] = Cytotoxicity against human 184B5 cells after 72 hrs by MTT assay; assay type: cell-based; details: for GI50 at 72 h: 184B5 cells; for LC50 / TGI: 184b5, 72 h
# Outline: (§2)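 Non-malignant lines: 184B5 (normal breast) in Hams F-12/DMEM (50:50) with published supplements; BEAS-2B (bronchial epithelium) in Hams F-12/DMEM (50:50) with 10% foetal calf serum, 2 mM L-glutamine, penicillin/streptomycin. Compounds at five concentrations, 0.01–100 μM, 72 h, 37 °C, 5% CO2; MTT read-out. GI50, TGI, LC50 relative to untreated controls; ≥3 independent experiments in quadruplicate.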
# [4] = Antioxidant activity assessed as ABTS radical scavenging activity at 0.1 mg/ml after 6 mins; assay type: physicochemical; details: 0.1 h
# Outline: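 Diluted with 50% ethanol to A741 0.700 ± 0.02. A741 decrease read after 6 min against a 50% ethanol blank. % scavenged relative to a vehicle-plus-radical control. Quadruplicate.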
# [5] = tested on: CCRF-CEM; assay: Cytotoxicity against human CCRF-CEM cells after 72 hrs by MTT assay; assay type: functional; outline: as §1
# [6] = tested on: HT-29; assay: Cytotoxicity against human HT-29 cells after 72 hrs by MTT assay; assay type: functional; details: HT-29, 72 h; outline: as §1
# [7] = Cytotoxicity against human HTB-54 cells after 72 hrs by MTT assay; assay type: functional; details: HTB-54, 72 h; for CC50: read-out: LC50 (the source's name); outline: as §1
# [8] = Antioxidant activity assessed as DPPH radical scavenging activity at 0.5 mg/ml after 180 mins; assay type: physicochemical; details: 3 h
# Outline: (§3)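 Compounds in absolute ethanol, serially diluted from 1 mg/mL, mixed 1:1 with […] in ethanol. Final range 0.016–0.5 mg/mL, 6 concentrations. Incubated at 37 °C in the dark, with decolourisation followed at 517 nm at several time intervals. % scavenged = (A vehicle control − A sample)/A control × 100. Quadruplicate; mean ± SD.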
# [9] = tested on: MCF7; assay: Cytotoxicity against human MCF7 cells after 72 hrs by MTT assay; assay type: functional; details: MCF7, 72 h; for CC50: read-out: LC50 (the source's name)
# Outline: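 MCF-7 cells grown in EMEM with 10% foetal calf serum, 2 mM L-glutamine, 100 units/mL penicillin, 100 µg/mL streptomycin. Exposed to five concentrations between 0.01 and 100 μM for 72 h, 37 °C, humidified 5% CO2; MTT read-out. GI50, TGI, LC50 relative to untreated controls; ≥3 independent experiments in quadruplicate.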
# [10] = Cytotoxicity against human BEAS2B cells after 72 hrs by MTT assay; assay type: cell-based, BEAS-2B; details: for GI50 at 72 h: BEAS2B cells; for LC50 / TGI: beas-2b, 72 h; outline: as §2
# [11] = Antioxidant activity assessed as ABTS radical scavenging activity by measuring Trolox equivalent antioxidant capacity after 6 mins; assay type: physicochemical; details: 0.1 h
# Outline: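 ABTS dissolved in deionized water at 1 mg/mL, oxidised to radical cation with potassium persulfate (2.45 mM final), kept overnight at room temperature in dark, then diluted with 50% ethanol to A741 = 0.700 ± 0.02. Compound (1 mg/mL ethanol stock) added 1:10 (0.1 mg/mL); A741 decrease read after 6 min against 50% ethanol blank. Trolox positive control; quadruplicate; TEAC from calibration curve.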
# [12] = Antioxidant activity assessed as DPPH radical scavenging activity at 0.25 mg/ml; assay type: physicochemical; details: TDE = time-dependent effect; outline: as §3
# [13] = Glutathione peroxidase-like activity assessed as reduction in H2O2 reduction at 0.033 mg/ml by tiophenol based UV absorption spectrometry
# Outline: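 Iwaoka–Tomoda method: compound in ethanol (0.1 mg/mL stock) mixed in equal volumes with 2 mM PhSH and 5 mM H2O2 (both ethanol stocks), thiophenol-driven catalytic H2O2 reduction. Data collected every 5 s. Negative control without H2O2 (compound, vehicle, PhSH). Triplicate.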
Structure (SMILES),GI50 [2],LC50 (concentration causing 50% net cell kill) [2],TGI [2],GI50 at 72 h [3],LC50 [3],TGI [3],inhibition (INH) [4],GI50 [5],LC50 [5],TGI [5],GI50 [6],LC50 [6],TGI [6],GI50 [7],TGI [7],CC50 [7],inhibition (INH) [8],GI50 [9],TGI [9],CC50 [9],other results
COc1ccc(OC(=O)Nc2ccc([Se][Se]c3ccc(NC(=O)Oc4ccc(OC)cc4)cc3)cc2)cc1,4.4 µM,64.6 µM,28.2 µM,3.4 µM,43.5 µM,8.1 µM,> 25%,5.3 µM,63.1 µM,25.8 µM,13 µM,79.2 µM,46.1 µM,18 µM,46.3 µM,74.5 µM,> 50%,9.7 µM,42.8 µM,76.8 µM,Activity [1]: inactive; GI50 at 72 h [10]: 0.6 µM; LC50 [10]: 62.3 µM; TGI [10]: 19.9 µM
CC(C)COC(=O)Nc1ccc([Se][Se]c2ccc(NC(=O)OCC(C)C)cc2)cc1,24.2 µM,73.7 µM,48.9 µM,5.5 µM,56.6 µM,10.5 µM,29.6%,9.8 µM,70.2 µM,39.8 µM,19.9 µM,77.4 µM,48.6 µM,29 µM,52.9 µM,76.9 µM,66.5%,19 µM,49.7 µM,80.5 µM,Activity [1]: inactive; Activity [11]: 20 µg/µL; inhibition (INH) [12]: tde; GI50 at 72 h [10]: 13.1 µM; LC50 [10]: 72.4 µM; TGI [10]: 42.7 µM
CCOC(=O)Nc1ccc([Se]C#N)cc1,9.9 µM,68.4 µM,39.2 µM,5.5 µM,59 µM,18.6 µM,26.3%,9.8 µM,68.8 µM,39.1 µM,9.3 µM,66.6 µM,38 µM,24.9 µM,49.3 µM,72.7 µM,37%,8.9 µM,36.7 µM,67.8 µM,Activity [11]: 17.4 µg/µL; Activity [13]: Active; GI50 at 72 h [10]: 21.7 µM; LC50 [10]: 72.2 µM; TGI [10]: 46.9 µM
